Converted amounts (≈) assume the structure as drawn. The source made the active and inactive calls. The rule behind the calls is not given here.
Key:
Trypanosoma cruzi [1] = test: Antitrypanosomal activity against Trypanosoma cruzi Tulahuen trypomastigote forms infected in mouse L929 cells assessed as reduction in infection level at 10 to 12 uM after 96 hrs by beta-galactosidase reporter gene assay relative to control; format: functional; design: scale not given: the % may be the effect or the level left
Method in brief: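 L929 cells infected 2 h with tissue culture-derived β-galactosidase-expressing Tulahuen trypomastigotes at 10:1 parasite/host cell ratio, rinsed, and held 48 h at 37℃. Single fixed concentration (10-12 µM) then applied, 96 h. Absorbance read at 570 nm; growth inhibition expressed relative to untreated cells. DMSO not above 0.6 %.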

Trypanosoma cruzi [2] = test: Antitrypanosomal activity against Trypanosoma cruzi Tulahuen trypomastigote forms infected in mouse L929 cells assessed as reduction in parasite load after 96 hrs by beta-galactosidase reporter gene assay; format: functional, organism-based; details: L929, 96 h
Method in brief: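 L929 cells infected 2 h with tissue culture-derived Tulahuen β-galactosidase trypomastigotes (10:1 parasite/host cell), rinsed with saline, and left 48 h at 37℃. Increasing non-toxic concentrations applied for 96 h. Absorbance read at 570 nm, % growth inhibition versus untreated cells, EC50 derived; mean ± SD. DMSO not above 0.6 %.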

[3] = Cytotoxicity against mouse L929 cells assessed as reduction in cell viability after 96 hrs by Alamarblue assay; format: cell-based; details: read-out: LC50
Method in brief: (§1)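 L929 fibroblasts (4x10^3 cells/well) in RPMI 1640 with 10% FBS, incubated at 37°C with increasing concentrations for 96 h. Viability was read with AlamarBlue (6 h incubation, absorbance at 600 nm) and confirmed by light microscopy.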

[4] = Cytotoxicity against mouse L929 cells assessed as reduction in cell viability after 96 hrs by light microscopic analysis; format: cell-based; details: read-out: LC50; method in brief: as §1
[5] = Selectivity index, ratio of LC50 for mouse L929 cells by Alamarblue assay to EC50 for Trypanosoma cruzi Tulahuen trypomastigote forms; format: toxicity; details: read-out: Selectivity Index
[6] = Selectivity index, ratio of LC50 for Swiss Webster mouse cardiac cells by prestoblue assay to EC50 for bloodstream trypomastigote stage of Trypanosoma cruzi Y measured after 24 hrs; format: toxicity; details: read-out: Selectivity Index
Method in brief: (§2)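 The ratio is cardiac-cell LC50 (24 h) over the 24 h EC50 against Y-strain bloodstream trypomastigotes. Trypomastigotes (5x10^6/mL) were exposed to 0-50 µM at 37°C in RPMI with 5% FBS. Surviving parasites were counted in a Neubauer chamber, and the EC50 is the concentration halving the parasite number.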

[7] = Cytotoxicity against Swiss Webster mouse cardiac cells assessed as reduction in cell viability after 24 hrs by light microscopic analysis; format: cell-based, Cardiac Muscle Cell; details: read-out: LC50
Method in brief: (§3)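 Primary cardiac cells from Swiss Webster mouse embryos, cultured at 37°C in DMEM with 5% FBS, CaCl2, glutamine and chick embryo extract. Uninfected cultures were exposed to increasing concentrations for 24 h. Viability was read with PrestoBlue (5 h incubation, absorbance at 570 nm) and checked by light microscopy for morphology.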

[8] = Selectivity index, ratio of LC50 for mouse L929 cells by light microscopic analysis to EC50 for Trypanosoma cruzi Tulahuen trypomastigote forms; format: toxicity; details: read-out: Selectivity Index
Trypanosoma cruzi [9] = test: Antitrypanosomal activity against bloodstream trypomastigote stage of Trypanosoma cruzi Y measured after 24 hrs by light microscopic analysis; format: functional, organism-based
Method in brief: (§4)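 Y strain bloodstream trypomastigotes from heart puncture of infected mice, at 5x10⁶/mL in RPMI 1640 with 5% FBS. Incubated at 37℃ with 0–50 µM for 2 or 24 h. […] Mean ± SD.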

[10] = Cytotoxicity against Swiss Webster mouse cardiac cells assessed as reduction in cell viability after 24 hrs by prestoblue assay; format: cell-based, Cardiac Muscle Cell; details: read-out: LC50; method in brief: as §3
[11] = Selectivity index, ratio of LC50 for Swiss Webster mouse cardiac cells by light microscopic analysis to EC50 for bloodstream trypomastigote stage of Trypanosoma cruzi Y measured after 24 hrs; format: toxicity; details: read-out: Selectivity Index; method in brief: as §2
Trypanosoma cruzi [12] = test: Antitrypanosomal activity against bloodstream trypomastigote stage of Trypanosoma cruzi Y measured after 2 hrs by light microscopic analysis; format: functional, organism-based; method in brief: as §4
[13] = target: Sterol 14-alpha demethylase (Trypanosoma cruzi (strain CL Brener)) (UniProt Q7Z1V1); test: Inhibition of recombinant Trypanosoma cruzi Tulahuen CYP51 expressed in Escherichia coli JM109 cell membranes assessed as residual activity at 0.5 uM by fluorescence based analysis (reference value: 100%)
Method in brief: (§5)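 Fluorescence-based functional assay using recombinant T. cruzi (Tulahuen) CYP51. […] Residual activity was measured across a concentration series and fitted to a curve to give the IC50.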

[14] = target: Sterol 14-alpha demethylase (Trypanosoma cruzi (strain CL Brener)) (UniProt Q7Z1V1); test: Inhibition of recombinant Trypanosoma cruzi Tulahuen CYP51 expressed in Escherichia coli JM109 cell membranes assessed as residual activity at 0.00165 uM by fluorescence based analysis (reference value: 100%); method in brief: as §5
[15] = target: Sterol 14-alpha demethylase (Trypanosoma cruzi (strain CL Brener)) (UniProt Q7Z1V1); test: Inhibition of recombinant Trypanosoma cruzi Tulahuen CYP51 expressed in Escherichia coli JM109 cell membranes assessed as residual activity at 0.0165 uM by fluorescence based analysis (reference value: 100%); method in brief: as §5
[16] = target: Sterol 14-alpha demethylase (Trypanosoma cruzi (strain CL Brener)) (UniProt Q7Z1V1); test: Inhibition of recombinant Trypanosoma cruzi Tulahuen CYP51 expressed in Escherichia coli JM109 cell membranes assessed as residual activity at 0.05 uM by fluorescence based analysis (reference value: 100%); method in brief: as §5
[17] = target: Sterol 14-alpha demethylase (Trypanosoma cruzi (strain CL Brener)) (UniProt Q7Z1V1); test: Inhibition of recombinant Trypanosoma cruzi Tulahuen CYP51 expressed in Escherichia coli JM109 cell membranes assessed as residual activity at 0.005 uM by fluorescence based analysis (reference value: 100%); method in brief: as §5
[18] = target: Sterol 14-alpha demethylase (Trypanosoma cruzi (strain CL Brener)) (UniProt Q7Z1V1); test: Inhibition of recombinant Trypanosoma cruzi Tulahuen CYP51 expressed in Escherichia coli JM109 cell membranes assessed as residual activity at 0.17 uM by fluorescence based analysis (reference value: 100%); method in brief: as §5
[19] = target: Sterol 14-alpha demethylase (Trypanosoma cruzi (strain CL Brener)) (UniProt Q7Z1V1); test: Inhibition of recombinant Trypanosoma cruzi Tulahuen CYP51 expressed in Escherichia coli JM109 cell membranes assessed as residual activity at 0.0005 uM by fluorescence based analysis (reference value: 100%); method in brief: as §5
Trypanosoma cruzi [20] = test: Trypanocidal activity against Trypanosoma cruzi Sylvio X10/7 intracellular amastigotes forms assessed as inhibition of maximum parasite growth measured every 24 hrs for 96 hrs by time-kill assay relative to control; format: functional
Trypanosoma cruzi [21] = test: Trypanocidal activity against Trypanosoma cruzi Sylvio X10/7 intracellular amastigotes forms measured every 24 hrs for 96 hrs by time-kill assay; format: functional
Trypanosoma cruzi [22] = test: Antitrypanosomal activity against bloodstream trypomastigote stage of Trypanosoma cruzi Y infected in Swiss Webster mouse assessed as increase in mouse survival at 5 to 20 mg/kg, ip administered daily on day 5 to 9 measured daily until 30 days post dose relative to control; format: functional, organism-based
Method in brief: (§6)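 Male Swiss Webster mice (18–20 g) infected i.p. with 10^4 Y strain bloodstream trypomastigotes. Treatment given days 5–9 post infection: test compound i.p. 5–20 mg/kg/day (0.1 mL, DMSO then 20% Trappsol) or Bz 100 mg/kg/day p.o. (3% Tween 80 in water). Controls infected, vehicle only. Parasitemia counted by Pizzi-Brener in 5 µL tail blood; mortality checked daily to 30 days post treatment.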

Trypanosoma cruzi [23] = test: Antitrypanosomal activity against bloodstream trypomastigote stage of Trypanosoma cruzi Y infected in Swiss Webster mouse assessed as reduction in parasitemia at 10 mg/kg, ip administered daily on day 5 to 9 post infection relative to control; format: functional; method in brief: as §6
Trypanosoma cruzi [24] = test: Antitrypanosomal activity against bloodstream trypomastigote stage of Trypanosoma cruzi Y infected in Swiss Webster mouse assessed as reduction in parasitemia at 20 mg/kg, ip administered daily on day 5 to 9 post infection relative to control; format: functional; method in brief: as §6
Trypanosoma cruzi [25] = test: Antitrypanosomal activity against bloodstream trypomastigote stage of Trypanosoma cruzi Y infected in Swiss Webster mouse assessed as reduction in parasitemia at 5 mg/kg, ip administered daily on day 5 to 9 post infection relative to control; format: functional; method in brief: as §6

Chain of Sterol 14-alpha demethylase (Trypanosoma cruzi (strain CL Brener)) (Q7Z1V1 whole entry, looked up): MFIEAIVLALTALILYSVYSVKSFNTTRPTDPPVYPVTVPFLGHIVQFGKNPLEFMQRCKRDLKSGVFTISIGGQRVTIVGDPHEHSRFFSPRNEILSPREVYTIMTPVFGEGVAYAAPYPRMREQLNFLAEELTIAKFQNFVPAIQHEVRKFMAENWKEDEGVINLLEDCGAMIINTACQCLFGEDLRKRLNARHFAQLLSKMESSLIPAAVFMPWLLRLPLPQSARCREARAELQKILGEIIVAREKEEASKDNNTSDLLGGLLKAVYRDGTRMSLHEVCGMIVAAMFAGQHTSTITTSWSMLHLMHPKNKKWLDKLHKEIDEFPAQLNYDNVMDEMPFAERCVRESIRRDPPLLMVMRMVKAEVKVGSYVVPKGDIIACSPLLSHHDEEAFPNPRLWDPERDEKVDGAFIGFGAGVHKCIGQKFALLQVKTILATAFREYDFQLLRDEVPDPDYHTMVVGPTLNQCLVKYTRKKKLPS

C=CCOc1ccc([C@H]2S[C@@H](C)C(=O)Nc3[nH]nc(C)c32)cc1
Activity (Trypanosoma cruzi [1]): 0%

Cc1n[nH]c2c1[C@@H](c1ccc(OC(C)C)cc1)S[C@@H](C)C(=O)N2
Activity (Trypanosoma cruzi [1]): 0%

COc1cc([C@H]2S[C@@H](C)C(=O)Nc3[nH]nc(C)c32)ccc1OCc1cccc(Cl)c1
Activity (Trypanosoma cruzi [1]): 39.94%

CCCOc1ccc([C@H]2S[C@@H](C)C(=O)Nc3[nH]nc(C)c32)cc1
Activity (Trypanosoma cruzi [1]): 0%

Cc1n[nH]c2c1[C@@H](c1ccc(OCc3ccc(F)cc3)cc1)S[C@@H](C)C(=O)N2
Activity (Trypanosoma cruzi [1]): 32.42%

Cc1n[nH]c2c1[C@@H](c1ccc(OCc3ccccc3F)cc1)S[C@@H](C)C(=O)N2
EC50 (Trypanosoma cruzi [2]): 5.3 µM
CC50 at 96 h [3]: > 200 µM
CC50 at 96 h [4]: > 200 µM
selectivity ratio [5]: > 38
selectivity ratio at 24 h [6]: > 4
CC50 at 24 h [7]: > 200 µM
selectivity ratio [8]: > 38
EC50 (Trypanosoma cruzi [9]): > 50 µM
CC50 at 24 h [10]: > 200 µM
Activity (Trypanosoma cruzi [1]): 63.64%
selectivity ratio at 24 h [11]: > 4
EC50 (Trypanosoma cruzi [12]): > 50 µM

Cc1n[nH]c2c1[C@@H](c1ccc(OCc3ccc(Cl)cc3)cc1)S[C@@H](C)C(=O)N2
Activity (Trypanosoma cruzi [1]): 14.88%

COc1cc([C@H]2S[C@@H](C)C(=O)Nc3[nH]nc(C)c32)ccc1OCc1ccccc1C
Activity (Trypanosoma cruzi [1]): 16.43%

COc1cc([C@H]2S[C@@H](C)C(=O)Nc3[nH]nc(C)c32)ccc1OCc1ccc(C)cc1
Activity (Trypanosoma cruzi [1]): 1.98%

CC[C@@H]([C@H](C)O)n1ncn(-c2ccc(N3CCN(c4ccc(OC[C@@H]5CO[C@@](Cn6cncn6)(c6ccc(F)cc6F)C5)cc4)CC3)cc2)c1=O
Activity [13]: 0%
Activity [14]: 98.4%
Activity [15]: 71.9%
Activity [16]: 32%
Activity [17]: 92.8%
Activity [18]: 0%
Activity [19]: 100%

CC1CS(=O)(=O)CCN1/N=C/c1ccc([N+](=O)[O-])o1 (stereo unspecified) [NIFURTIMOX]
Imax (Trypanosoma cruzi [20]): 103%
MIC (Trypanosoma cruzi [21]): 5 µM (≈ 1.44 µg/mL)

Cc1ccc(COc2ccc([C@H]3S[C@@H](C)C(=O)Nc4[nH]nc(C)c43)cc2)cc1
Activity (Trypanosoma cruzi [1]): 0%

COc1cc([C@H]2S[C@@H](C)C(=O)Nc3[nH]nc(C)c32)ccc1OCc1ccccc1Cl
Activity (Trypanosoma cruzi [1]): 27.88%

COc1cc([C@H]2S[C@@H](C)C(=O)Nc3[nH]nc(C)c32)ccc1OCc1ccccc1
Activity (Trypanosoma cruzi [1]): 12.02%

Cc1cccc(COc2ccc([C@H]3S[C@@H](C)C(=O)Nc4[nH]nc(C)c43)cc2)c1
EC50 (Trypanosoma cruzi [2]): 2.7 µM
CC50 at 96 h [3]: 98.9 µM
Activity (Trypanosoma cruzi [22]): inactive
Activity (Trypanosoma cruzi [23]): inactive
CC50 at 96 h [4]: 98.9 µM
selectivity ratio [5]: 36.6
selectivity ratio at 24 h [6]: 3.2
CC50 at 24 h [7]: 66 µM
selectivity ratio [8]: 36.6
EC50 (Trypanosoma cruzi [9]): 20.6 µM
CC50 at 24 h [10]: 66 µM
Activity (Trypanosoma cruzi [1]): 89.25%
Activity (Trypanosoma cruzi [24]): inactive
Activity (Trypanosoma cruzi [25]): inactive
selectivity ratio at 24 h [11]: 3.2
EC50 (Trypanosoma cruzi [12]): > 50 µM

Cc1ccccc1COc1ccc([C@H]2S[C@@H](C)C(=O)Nc3[nH]nc(C)c32)cc1
EC50 (Trypanosoma cruzi [2]): 2.2 µM
CC50 at 96 h [3]: 111 µM
CC50 at 96 h [4]: 111 µM
selectivity ratio [5]: 50.4
selectivity ratio at 24 h [6]: > 5.2
CC50 at 24 h [7]: > 200 µM
selectivity ratio [8]: 50.4
EC50 (Trypanosoma cruzi [9]): 38.6 µM
CC50 at 24 h [10]: > 200 µM
Activity (Trypanosoma cruzi [1]): 69.14%
selectivity ratio at 24 h [11]: > 5.2
EC50 (Trypanosoma cruzi [12]): > 50 µM

Cc1n[nH]c2c1[C@@H](c1ccc(OCc3cccc(F)c3)cc1)S[C@@H](C)C(=O)N2
EC50 (Trypanosoma cruzi [2]): 5.32 µM
CC50 at 96 h [3]: 103 µM
CC50 at 96 h [4]: 103 µM
selectivity ratio [5]: 19.4
selectivity ratio at 24 h [6]: 3.71
CC50 at 24 h [7]: 94 µM
selectivity ratio [8]: 19.4
EC50 (Trypanosoma cruzi [9]): 47 µM
CC50 at 24 h [10]: 94 µM
Activity (Trypanosoma cruzi [1]): 70.68%
selectivity ratio at 24 h [11]: 3.71
EC50 (Trypanosoma cruzi [12]): > 50 µM

COc1cc([C@H]2S[C@@H](C)C(=O)Nc3[nH]nc(C)c32)ccc1OCc1cccc(C)c1
Activity (Trypanosoma cruzi [1]): 25.05%

COc1cc([C@H]2S[C@@H](C)C(=O)Nc3[nH]nc(C)c32)ccc1OCc1ccc(Cl)cc1
EC50 (Trypanosoma cruzi [2]): 10.8 µM
CC50 at 96 h [3]: 50.6 µM
CC50 at 96 h [4]: 50.6 µM
selectivity ratio [5]: 4.7
selectivity ratio [8]: 4.7
EC50 (Trypanosoma cruzi [9]): 39.4 µM
Activity (Trypanosoma cruzi [1]): 53.94%
EC50 (Trypanosoma cruzi [12]): > 50 µM

From ChEMBL document CHEMBL4196064, “Identification of Pyrazolo[3,4-e][1,4]thiazepin based CYP51 inhibitors as potential Chagas disease therapeutic alternative: In vitro and in vivo evaluation, binding mode prediction and SAR exploration” (Eur J Med Chem, 2018)
